Measured values from ChEMBL document CHEMBL1136049, “Synthesis of syn- and anti-1-amino-3-[18F]fluoromethyl-cyclobutane-1-carboxylic acid (FMACBC), potential PET ligands for tumor detection” (J Med Chem, 2002).

Assays:
Rattus norvegicus [1] = species on record: Rattus norvegicus; assay: Radioactivity distribution in pancreas of tumor-bearing fischer rat after injection of anti-[18F]FMACBC after 120 min; type: ADME, organism-based; details: in vivo, 2 h
Procedure, shortened: (§1)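 Male Fischer 344 rats with intracranial 9L gliosarcoma (4 × 10^4 cells stereotaxically implanted; used 17–19 days after implantation). About 35 μCi tracer in 0.3 mL sterile water was given by tail vein to awake, restrained rats. Rats were killed at 5, 60 or 120 min. Tissues, tumor and contralateral brain were weighed and gamma counted, decay-corrected, and expressed as %ID/g; n = 3–5 per time point.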

Rattus norvegicus [2] = species on record: Rattus norvegicus; assay: Radioactivity distribution in heart of normal fischer rat after injection of syn-[18F]-FMACBC after 120 min.; type: ADME, organism-based; details: in vivo, 2 h
Procedure, shortened: (§2)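 Male Fischer 344 rats (200–250 g), normal, fed ad libitum, given ~85 μCi of 18F tracer in 0.3 mL sterile water IV through a tail vein catheter. Anesthesia was ketamine:xylazine IM. Groups of four were killed at 5, 30, 60 and 120 min. Tissues were weighed and gamma-counted against dose standards, decay-corrected, and expressed as mean % injected dose per gram.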

Rattus norvegicus [3] = species on record: Rattus norvegicus; assay: Radioactivity distribution in heart of normal fischer rat after injection of syn-[18F]-FMACBC after 60 min.; type: ADME, organism-based; details: in vivo, 1 h; procedure, shortened: as §2
Rattus norvegicus [4] = species on record: Rattus norvegicus; assay: Radioactivity distribution in bone of normal fischer rat after injection of syn-[18F]-FMACBC after 5 min.; type: ADME, organism-based, Bone element; details: in vivo; procedure, shortened: as §2
Rattus norvegicus [5] = species on record: Rattus norvegicus; assay: Radioactivity distribution in pancreas of tumor-bearing fischer rat after injection of syn-[18F]-FMACBC after 5 min; type: ADME, organism-based; details: in vivo; procedure, shortened: as §1
Rattus norvegicus [6] = species on record: Rattus norvegicus; assay: Radioactivity distribution in tumor of tumor-bearing fischer rat after injection of anti-[18F]FMACBC after 60 min; type: ADME, organism-based; details: in vivo, 1 h; procedure, shortened: as §1
Rattus norvegicus [7] = species on record: Rattus norvegicus; assay: Radioactivity distribution in liver of tumor-bearing fischer rat after injection of anti-[18F]FMACBC after 5 min; type: ADME, organism-based; details: in vivo; procedure, shortened: as §1
Rattus norvegicus [8] = species on record: Rattus norvegicus; assay: Radioactivity distribution in spleen of normal fischer rat after injection of anti-[18F]FMACBC after 120 min.; type: ADME, organism-based; details: in vivo, 2 h
Procedure, shortened: (§3)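 Normal male Fischer 344 rats (200–250 g) were anesthetised with ketamine:xylazine i.m. and given about 85 μCi tracer in 0.3 mL sterile water via a tail vein catheter. Groups of four were killed at 5, 30, 60 and 120 min. Selected tissues were weighed and gamma counted with dose standards, decay-corrected, and expressed as mean %ID/g.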

Rattus norvegicus [9] = species on record: Rattus norvegicus; assay: Radioactivity distribution in bone of normal fischer rat after injection of syn-[18F]-FMACBC after 120 min.; type: ADME, organism-based, Bone element; details: in vivo, 2 h; procedure, shortened: as §2
Rattus norvegicus [10] = species on record: Rattus norvegicus; assay: Radioactivity distribution in liver of normal fischer rat after injection of anti-[18F]FMACBC after 60 min.; type: ADME, organism-based; details: in vivo, 1 h; procedure, shortened: as §2
Rattus norvegicus [11] = species on record: Rattus norvegicus; assay: Radioactivity distribution in brain of normal fischer rat after injection of syn-[18F]-FMACBC after 30 min.; type: ADME, organism-based; details: in vivo, 0.5 h; procedure, shortened: as §2
Rattus norvegicus [12] = species on record: Rattus norvegicus; assay: Radioactivity distribution in brain of tumor-bearing fischer rat after injection of anti-[18F]FMACBC after 120 min; type: ADME, organism-based; details: in vivo, 2 h
Procedure, shortened: (§4)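 Male Fischer 344 rats carrying intracranial rat 9L gliosarcoma, made by stereotaxic injection of 4 × 10^4 cells 17–19 days before. Awake restrained rats received ~35 μCi of 18F tracer in 0.3 mL sterile water IV by tail vein and were killed at 5, 60 or 120 min, n = 3–5. Tissues were weighed, gamma-counted, decay-corrected and expressed as % injected dose per gram.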

Rattus norvegicus [13] = species on record: Rattus norvegicus; assay: Radioactivity distribution in pancreas of normal fischer rat after injection of anti-[18F]FMACBC after 120 min.; type: ADME, organism-based; details: in vivo, 2 h; procedure, shortened: as §3
Rattus norvegicus [14] = species on record: Rattus norvegicus; assay: Radioactivity distribution in testis of normal fischer rat after injection of anti-[18F]FMACBC after 5 min.; type: ADME, organism-based; details: in vivo; procedure, shortened: as §3
Rattus norvegicus [15] = species on record: Rattus norvegicus; assay: Radioactivity distribution in testis of normal fischer rat after injection of anti-[18F]FMACBC after 30 min.; type: ADME, organism-based; details: in vivo, 0.5 h; procedure, shortened: as §3
Rattus norvegicus [16] = species on record: Rattus norvegicus; assay: Radioactivity distribution in bone of tumor-bearing fischer rat after injection of anti-[18F]FMACBC after 120 min; type: ADME, organism-based, Bone element; details: in vivo, 2 h; procedure, shortened: as §4
Rattus norvegicus [17] = species on record: Rattus norvegicus; assay: Radioactivity distribution in muscle of normal fischer rat after injection of syn-[18F]-FMACBC after 60 min.; type: ADME, organism-based, Muscle tissue; details: in vivo, 1 h; procedure, shortened: as §3
Rattus norvegicus [18] = species on record: Rattus norvegicus; assay: Radioactivity distribution in pancreas of normal fischer rat after injection of anti-[18F]FMACBC after 30 min.; type: ADME, organism-based; details: in vivo, 0.5 h; procedure, shortened: as §3
Rattus norvegicus [19] = species on record: Rattus norvegicus; assay: Radioactivity distribution in brain of tumor-bearing fischer rat after injection of syn-[18F]-FMACBC after 120 min; type: ADME, organism-based; details: in vivo, 2 h; procedure, shortened: as §4
Rattus norvegicus [20] = species on record: Rattus norvegicus; assay: Radioactivity distribution in bone of normal fischer rat after injection of syn-[18F]-FMACBC after 30 min.; type: ADME, organism-based, Bone element; details: in vivo, 0.5 h; procedure, shortened: as §2
Rattus norvegicus [21] = species on record: Rattus norvegicus; assay: Radioactivity distribution in kidney of tumor-bearing fischer rat after injection of syn-[18F]-FMACBC after 120 min; type: ADME, organism-based; details: in vivo, 2 h; procedure, shortened: as §4
Rattus norvegicus [22] = species on record: Rattus norvegicus; assay: Radioactivity distribution in muscle of normal fischer rat after injection of anti-[18F]FMACBC after 5 min.; type: ADME, organism-based, Muscle tissue; details: in vivo; procedure, shortened: as §3
Rattus norvegicus [23] = species on record: Rattus norvegicus; assay: Radioactivity distribution in liver of tumor-bearing fischer rat after injection of syn-[18F]-FMACBC after 60 min; type: ADME, organism-based; details: in vivo, 1 h; procedure, shortened: as §1
Rattus norvegicus [24] = species on record: Rattus norvegicus; assay: Radioactivity distribution in bone of tumor-bearing fischer rat after injection of syn-[18F]-FMACBC after 5 min; type: ADME, organism-based, Bone element; details: in vivo; procedure, shortened: as §4
Rattus norvegicus [25] = species on record: Rattus norvegicus; assay: Radioactivity distribution in testis of normal fischer rat after injection of syn-[18F]-FMACBC after 60 min.; type: ADME, organism-based; details: in vivo, 1 h; procedure, shortened: as §3
Rattus norvegicus [26] = species on record: Rattus norvegicus; assay: Radioactivity distribution in testis of normal fischer rat after injection of syn-[18F]-FMACBC after 120 min.; type: ADME, organism-based; details: in vivo, 2 h; procedure, shortened: as §3
Rattus norvegicus [27] = species on record: Rattus norvegicus; assay: Radioactivity distribution in tumor of tumor-bearing fischer rat after injection of anti-[18F]FMACBC after 5 min; type: ADME, organism-based; details: in vivo; procedure, shortened: as §1
Rattus norvegicus [28] = species on record: Rattus norvegicus; assay: Radioactivity distribution in brain of normal fischer rat after injection of anti-[18F]FMACBC after 120 min.; type: ADME, organism-based; details: in vivo, 2 h; procedure, shortened: as §2
Rattus norvegicus [29] = species on record: Rattus norvegicus; assay: Radioactivity distribution in heart of tumor-bearing fischer rat after injection of syn-[18F]-FMACBC after 60 min; type: ADME, organism-based; details: in vivo, 1 h; procedure, shortened: as §4
Rattus norvegicus [30] = species on record: Rattus norvegicus; assay: Radioactivity distribution in liver of tumor-bearing fischer rat after injection of syn-[18F]-FMACBC after 5 min; type: ADME, organism-based; details: in vivo; procedure, shortened: as §1
Rattus norvegicus [31] = species on record: Rattus norvegicus; assay: Radioactivity distribution in blood of tumor-bearing fischer rat after injection of syn-[18F]-FMACBC after 5 min; type: ADME, organism-based; details: in vivo; procedure, shortened: as §4
Rattus norvegicus [32] = species on record: Rattus norvegicus; assay: Radioactivity distribution in bone of tumor-bearing fischer rat after injection of syn-[18F]-FMACBC after 60 min; type: ADME, organism-based, Bone element; details: in vivo, 1 h; procedure, shortened: as §4
Rattus norvegicus [33] = species on record: Rattus norvegicus; assay: Radioactivity distribution in blood of normal fischer rat after injection of anti-[18F]FMACBC after 120 min.; type: ADME, organism-based; details: in vivo, 2 h; procedure, shortened: as §2
Rattus norvegicus [34] = species on record: Rattus norvegicus; assay: Radioactivity distribution in pancreas of tumor-bearing fischer rat after injection of syn-[18F]-FMACBC after 60 min; type: ADME, organism-based; details: in vivo, 1 h; procedure, shortened: as §1
Rattus norvegicus [35] = species on record: Rattus norvegicus; assay: Radioactivity distribution in blood of normal fischer rat after injection of syn-[18F]-FMACBC after 5 min.; type: ADME, organism-based; details: in vivo; procedure, shortened: as §2
Rattus norvegicus [36] = species on record: Rattus norvegicus; assay: Radioactivity distribution in pancreas of normal fischer rat after injection of anti-[18F]FMACBC after 5 min.; type: ADME, organism-based; details: in vivo; procedure, shortened: as §3
Rattus norvegicus [37] = species on record: Rattus norvegicus; assay: Radioactivity distribution in testis of normal fischer rat after injection of syn-[18F]-FMACBC after 30 min.; type: ADME, organism-based; details: in vivo, 0.5 h; procedure, shortened: as §3
Rattus norvegicus [38] = species on record: Rattus norvegicus; assay: Radioactivity distribution in lungs of normal fischer rat after injection of syn-[18F]-FMACBC after 30 min.; type: ADME, organism-based, Lung; details: in vivo, 0.5 h; procedure, shortened: as §3
Rattus norvegicus [39] = species on record: Rattus norvegicus; assay: Radioactivity distribution in liver of normal fischer rat after injection of anti-[18F]FMACBC after 5 min.; type: ADME, organism-based; details: in vivo; procedure, shortened: as §2
Rattus norvegicus [40] = species on record: Rattus norvegicus; assay: Radioactivity distribution in pancreas of tumor-bearing fischer rat after injection of anti-[18F]FMACBC after 5 min; type: ADME, organism-based; details: in vivo; procedure, shortened: as §1
Rattus norvegicus [41] = species on record: Rattus norvegicus; assay: Radioactivity distribution in testis of tumor-bearing fischer rat after injection of anti-[18F]FMACBC after 60 min; type: ADME, organism-based; details: in vivo, 1 h; procedure, shortened: as §1

N[C@]1(C(=O)O)C[C@@H](CF)C1 was tested, and the ID/g (Rattus norvegicus [1]) was 2.17%, the ID/g (Rattus norvegicus [2]) was 0.6% and the ID/g (Rattus norvegicus [3]) was 0.64%. For the same compound, the ID/g (Rattus norvegicus [4]) was 0.7%, the ID/g (Rattus norvegicus [5]) was 3.19% and the ID/g (Rattus norvegicus [6]) was 2.5%. The ID/g (Rattus norvegicus [7]) was 0.87%, the ID/g (Rattus norvegicus [8]) was 0.47% and the ID/g (Rattus norvegicus [9]) was 0.32%. The ID/g (Rattus norvegicus [10]) was 0.47%, the ID/g (Rattus norvegicus [11]) was 0.24% and the ID/g (Rattus norvegicus [12]) was 0.28%. The ID/g (Rattus norvegicus [13]) was 4.09%, the ID/g (Rattus norvegicus [14]) was 0.24% and the ID/g (Rattus norvegicus [15]) was 0.25%. For the same compound, the ID/g (Rattus norvegicus [16]) was 0.19%, the ID/g (Rattus norvegicus [17]) was 0.61% and the ID/g (Rattus norvegicus [18]) was 4.13%. It also gave an ID/g (Rattus norvegicus [19]) of 0.27%, an ID/g (Rattus norvegicus [20]) of 0.32% and an ID/g (Rattus norvegicus [21]) of 0.34%. The ID/g (Rattus norvegicus [22]) was 0.46%, the ID/g (Rattus norvegicus [23]) was 0.33% and the ID/g (Rattus norvegicus [24]) was 0.26%. For the same compound, the ID/g (Rattus norvegicus [25]) was 0.23%, the ID/g (Rattus norvegicus [26]) was 0.22% and the ID/g (Rattus norvegicus [27]) was 1.28%. The ID/g (Rattus norvegicus [28]) was 0.25%, the ID/g (Rattus norvegicus [29]) was 0.44% and the ID/g (Rattus norvegicus [30]) was 0.64%. The ID/g (Rattus norvegicus [31]) was 0.44%, the ID/g (Rattus norvegicus [32]) was 0.12% and the ID/g (Rattus norvegicus [33]) was 0.31%. For the same compound, the ID/g (Rattus norvegicus [34]) was 2.08%, the ID/g (Rattus norvegicus [35]) was 0.53% and the ID/g (Rattus norvegicus [36]) was 2.56%. The ID/g (Rattus norvegicus [37]) was 0.29%, the ID/g (Rattus norvegicus [38]) was 0.46% and the ID/g (Rattus norvegicus [39]) was 0.81%. The ID/g (Rattus norvegicus [40]) was 3.26% and the ID/g (Rattus norvegicus [41]) was 0.26%.
